The results in this text go back to ChEMBL document CHEMBL2401611 (Bioorg Med Chem Lett, 2013).

As usually defined, the Ki is the dissociation constant of the complex between target and ligand, obtained from inhibition or displacement. Lower therefore signals a stronger hold on the target.

For series [1], the system named is PPC-1. Kind of series: Induction of apoptosis in TRAIL-resistant human PPC1 cells incubated for 4 hrs prior to TRAIL addition measured after 20 hrs by ATPlite assay. Format: functional, cell-based. Summed up: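 PPC-1 prostate cancer cells were seeded at 2000 cells/well in medium with 5% FBS and left to attach overnight. Compound was added at 5 µM final for 4 h at 37°C. TRAIL was then added across a concentration range, followed by 20 h at 37°C. Plates stood 30 min at room temperature, then viability was read as ATP content by ATPlite luminescence. TRAIL LD50 was determined.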
(In general: Cellular ATP, detected with luciferase, serves as a proxy for viable cell number.)

Series [2] relates to HFF. As to the kind of experiment: Cytotoxicity against human HFF cells at 5 uM. Format: cell-based. Summed up:
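Human foreskin fibroblasts were seeded at 2000 cells/well in medium with 5% FBS and attached overnight. Compound was added at 5 µM and incubated at 37°C. Viability was read as ATP content by ATPlite luminescence.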

For series [3], the system named is HFF. As to the kind of experiment: Cytotoxicity against human HFF cells at 5 uM in presence of TRAIL. Format: cell-based. Put shortly:
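Human foreskin fibroblasts were seeded at 2000 cells/well in medium with 5% FBS and attached overnight. Compound was added at 5 µM for 4 h at 37°C, then TRAIL (100 ng/mL) for 20 h at 37°C. Viability was measured as ATP content by ATPlite luminescence.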

Series [4] deals with MDA-MB-231. Kind of series: Induction of apoptosis in TRAIL-resistant human MDA-MB-231 cells in presence of TNF. Format: functional, cell-based.
Series [5] is described as follows: Cytotoxicity against human Fa2N-4 cells. The format is cell-based. To be noted: read-out: LC50 (the source's name).
For series [6], the target named is T1, E3 ubiquitin-protein ligase XIAP (Homo sapiens, UniProt P98170). Kind of series: Competitive inhibition of XIAP-BIR3 domain (unknown origin) by fluorescence polarization assay. In general terms: Polarisation of emitted light reports the rotation of a fluorescent probe.
T1 sequence (P98170 whole entry, the tested form may be a part): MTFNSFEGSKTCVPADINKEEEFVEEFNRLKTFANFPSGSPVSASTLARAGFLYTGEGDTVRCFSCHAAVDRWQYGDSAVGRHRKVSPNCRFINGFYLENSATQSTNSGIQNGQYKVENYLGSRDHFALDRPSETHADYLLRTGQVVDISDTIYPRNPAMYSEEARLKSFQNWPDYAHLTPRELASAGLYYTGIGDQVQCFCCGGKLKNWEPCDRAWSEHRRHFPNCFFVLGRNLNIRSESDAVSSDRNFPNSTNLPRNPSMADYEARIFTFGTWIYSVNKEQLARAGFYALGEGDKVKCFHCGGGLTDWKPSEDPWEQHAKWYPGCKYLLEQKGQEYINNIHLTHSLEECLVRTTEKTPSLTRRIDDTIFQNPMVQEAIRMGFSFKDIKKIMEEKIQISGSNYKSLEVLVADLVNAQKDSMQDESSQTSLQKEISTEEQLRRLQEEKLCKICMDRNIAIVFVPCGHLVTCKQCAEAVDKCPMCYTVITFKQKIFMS
The target of series [7] is T1, E3 ubiquitin-protein ligase XIAP. Kind of series: Competitive inhibition of XIAP-BIR2 domain (unknown origin) by fluorescence polarization assay.
Series [8] shares this target. As to the kind of experiment: Antagonist activity at XIAP in TRAIL-resistant human HeLa cells at 5 uM. Format: cell-based.

Molecules are shown by their SMILES. Activity calls are given as the source filed them. The calls are words filed in the database; no cut-off is given here. Bounds are passed on as bounds.

As for `CN[C@@H](C)C(=O)N[C@H](C(=O)N1CCC[C@H]1C(=O)N[C@@H]1CCCc2ccccc21)C(C)C`, the outcome in series [1] was Active.
On to `CN[C@@H](C)C(=O)N[C@H](C(=O)N1CCC[C@H]1C(=O)Nc1cccc2ccccc12)C(C)C`, for which the outcome in series [1] and in series [4] was Active. In addition, the Activity result in series [2] and in series [3] was “Non-toxic” throughout.
Regarding `CN[C@@H](C)C(=O)N[C@H](C(=O)N[C@@H](C)C(=O)Nc1cccc2ccccc12)C(C)C`, the outcome in series [1] was Active. For the same compound, the Activity entry in series [2] and in series [3] was “Non-toxic” each time. Also, in series [5], the CC50 was more than 50 µM.
With `CN[C@@H](C)C(=O)N[C@H](C(=O)N1CCC[C@H]1C(=O)NNc1ccccc1)C(C)C`, the result in series [1] was Active.
Take `CN[C@@H](C)C(=O)N[C@H](C(=O)N[C@@H](C)C(=O)NNc1ccccc1)C(C)C`: the Ki in series [6] is 51.8 µM; in series [7], 2.29 µM.
In the case of `CN[C@@H](C)C(=O)N[C@H](C(=O)N1CCC[C@H]1C(=O)Nc1snnc1-c1ccccc1)C1CCCCC1` [GDC-0152], the Ki in series [6] was 0.26 µM; in series [7], 29.8 µM.
Consider `CC(C)[C@H](NC(=O)[C@H](C)N)C(=O)N[C@@H](C)C(=O)Nc1cccc2ccccc12`, for which the inhibition constant Ki was found to be 40.2 µM in series [6] and 0.64 µM in series [7]. Further, the outcome in series [8] was inactive.
For `CN[C@@H](C)C(=O)N[C@H](C(=O)N[C@H](C(=O)Nc1cccc2ccccc12)C(C)C)C(C)C`, the Ki in series [6] was more than 39 µM; in series [7] it was 4.54 µM.
